Results as given in ChEMBL document CHEMBL3091309, “A CD4 mimic as an HIV entry inhibitor: pharmacokinetics” (Bioorg Med Chem, 2013).

Key:
Plasma [1] = experiment: Adsorption in rhesus monkey plasma assessed as YYA-021 level at 1 mg/ml after 1 hr by HPLC analysis; format: ADME, cell-free, Macaca mulatta
In short: (§1)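 Macaque whole blood (1.0 mL) spiked with 2-HCl in saline (5 mg/mL stock, 0.25 mL), incubated 37°C for 0, 1 or 2 h. Plasma and blood cells separated by centrifugation; cells brought to 1.0 mL with PBS, and an aliquot sonicated. In the re-addition arm, plasma was added to 1 h cells and incubated 1 h more. MeOH-extracted supernatants, phenol internal standard 600 µg/mL final, analyzed by HPLC.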

Plasma [2] = experiment: Adsorption in rhesus monkey plasma at 1 mg/ml after 2 hrs by HPLC analysis; format: ADME, cell-free, Macaca mulatta; in short: as §1
Plasma [3] = experiment: Adsorption in rhesus monkey plasma assessed as YYA-021 level at 1 mg/ml measured immediately by HPLC analysis; format: ADME, cell-free, Macaca mulatta; in short: as §1
[4] = Plasma concentration in rhesus monkey at 13.4 mg/kg, iv after 4 hrs by HPLC analysis; format: ADME, organism-based, Macaca mulatta; set-up: dose 13.4 mg/kg, route intravenous
In short: (§2)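 Macaque given 70.6 mg 2-HCl in 30 mL 0.1 M sodium phosphate buffer with NaCl, pH 7.4, by cephalic vein injection. Blood (3.0 mL) taken at 0, 0.5, 1, 2, 4 and 24 h, and plasma stored at -80°C. Plasma extracted with MeOH and spiked with phenol (150 µg/mL final). Quantified by HPLC on a 20–35% CH3CN (0.1% TFA) gradient over 30 min.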

Rhesus monkey [5] = experiment: Toxicity in rhesus monkey assessed as prolonged PR interval in bradycardia at 70.6 mg, iv; format: organism-based, Macaca mulatta; conditions: in vivo
Plasma [6] = experiment: Adsorption in rhesus monkey plasma at 1 mg/ml after 1 hr followed by plasma addition by HPLC analysis; format: ADME, cell-free, Macaca mulatta; in short: as §1
Plasma [7] = experiment: Adsorption in rhesus monkey plasma at 1 mg/ml measured immediately by HPLC analysis; format: ADME, cell-free, Macaca mulatta; in short: as §1
Rattus norvegicus [8] = experiment: Toxicity in iv dosed Jcl:Sprague-Dawley rat assessed as renal and hepatic dysfunction; format: organism-based; conditions: in vivo
[9] = Adsorption in rhesus monkey blood cells assessed as YYA-021 level at 1 mg/ml measured immediately by HPLC analysis; format: ADME, cell-based, Macaca mulatta; in short: as §1
[10] = Adsorption in rhesus monkey blood cells assessed as YYA-021 level at 1 mg/ml after 1 hr followed by plasma addition by HPLC analysis; format: ADME, cell-based, Macaca mulatta; in short: as §1
Plasma [11] = experiment: Adsorption in rhesus monkey plasma at 1 mg/ml preincubated for 1 hr followed by plasma addition measured after 1 hr by HPLC analysis; format: ADME, cell-free, Macaca mulatta; in short: as §1
[12] = Plasma concentration in Jcl:Sprague-Dawley rat at 14 mg/kg, iv after 30 mins by HPLC analysis; format: ADME, organism-based; set-up: dose 14 mg/kg, route intravenous
In short: (§3)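 6-week-old Jcl:SD rats given 2.5 mg 2-HCl in 1.0 mL saline by tail-vein injection. Tail-vein blood drawn at 15, 30, 45, 60, 120 and 240 min and centrifuged to plasma. Plasma stored at -80°C, mixed with phenol internal standard (62.5 µg/mL final), filtered and quantified by HPLC. Standard curve from peak-area ratio to phenol.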

Plasma [13] = experiment: Adsorption in rhesus monkey plasma at 1 mg/ml after 1 hr by HPLC analysis; format: ADME, cell-free, Macaca mulatta; in short: as §1
[14] = Adsorption in rhesus monkey blood cells at 1 mg/ml after 2 hrs by HPLC analysis; format: ADME, cell-based, Macaca mulatta; in short: as §1
[15] = Plasma concentration in Jcl:Sprague-Dawley rat at 14 mg/kg, iv after 45 mins by HPLC analysis; format: ADME, organism-based; set-up: dose 14 mg/kg, route intravenous; in short: as §3
[16] = Plasma concentration in rhesus monkey at 13.4 mg/kg, iv after 2 hrs by HPLC analysis; format: ADME, organism-based, Macaca mulatta; set-up: dose 13.4 mg/kg, route intravenous; in short: as §2
Rhesus monkey [17] = experiment: Toxicity in rhesus monkey assessed as prolonged PR interval in electrocardiogram at 70.6 mg, iv; format: organism-based, Macaca mulatta; conditions: in vivo
[18] = Adsorption in rhesus monkey blood cells assessed as YYA-021 level at 1 mg/ml after 2 hrs by HPLC analysis; format: ADME, cell-based, Macaca mulatta; in short: as §1
Plasma [19] = experiment: Adsorption in rhesus monkey plasma assessed as YYA-021 level at 1 mg/ml preincubated for 1 hr followed by plasma addition measured after 1 hr by HPLC analysis; format: ADME, cell-free, Macaca mulatta; in short: as §1
Rhesus monkey [20] = experiment: Toxicity in rhesus monkey assessed as mydriasis at 70.6 mg, iv; format: organism-based, Macaca mulatta; conditions: in vivo
[21] = Plasma concentration in rhesus monkey at 13.4 mg/kg, iv after 0.5 hrs by HPLC analysis; format: ADME, organism-based, Macaca mulatta; set-up: dose 13.4 mg/kg, route intravenous; in short: as §2
[22] = Adsorption in rhesus monkey blood cells assessed as YYA-021 level at 1 mg/ml after 1 hr by HPLC analysis; format: ADME, cell-based, Macaca mulatta; in short: as §1
[23] = Plasma concentration in Jcl:Sprague-Dawley rat at 14 mg/kg, iv after 240 mins by HPLC analysis; format: ADME, organism-based; set-up: dose 14 mg/kg, route intravenous; in short: as §3
Plasma [24] = experiment: Adsorption in rhesus monkey plasma assessed as YYA-021 level at 1 mg/ml after 1 hr followed by plasma addition by HPLC analysis; format: ADME, cell-free, Macaca mulatta; in short: as §1
Rhesus monkey [25] = experiment: Toxicity in iv dosed rhesus monkey; format: organism-based, Macaca mulatta; conditions: in vivo
Plasma [26] = experiment: Plasma concentration in rhesus monkey at 13.4 mg/kg, iv measured immediately by HPLC analysis; format: ADME, organism-based, Macaca mulatta; set-up: dose 13.4 mg/kg, route intravenous; conditions: in vivo; in short: as §2
[27] = Plasma concentration in Jcl:Sprague-Dawley rat at 14 mg/kg, iv after 15 mins by HPLC analysis; format: ADME, organism-based; set-up: dose 14 mg/kg, route intravenous; in short: as §3
[28] = Plasma concentration in rhesus monkey at 13.4 mg/kg, iv after 24 hrs by HPLC analysis; format: ADME, organism-based, Macaca mulatta; set-up: dose 13.4 mg/kg, route intravenous; in short: as §2
[29] = Adsorption in rhesus monkey blood cells at 1 mg/ml after 1 hr followed by plasma addition by HPLC analysis; format: ADME, cell-based, Macaca mulatta; in short: as §1
[30] = Plasma concentration in rhesus monkey at 13.4 mg/kg, iv after 1 hr by HPLC analysis; format: ADME, organism-based, Macaca mulatta; set-up: dose 13.4 mg/kg, route intravenous; in short: as §2
Rattus norvegicus [31] = experiment: Toxicity in Jcl:Sprague-Dawley rat assessed as change in body weight at 5 mg/kg, iv after 2 weeks relative to control; format: organism-based; set-up: dose 5 mg/kg, route intravenous; conditions: in vivo, 336 h
[32] = Adsorption in rhesus monkey blood cells at 1 mg/ml after 1 hr by HPLC analysis; format: ADME, cell-based, Macaca mulatta; in short: as §1
[33] = Plasma concentration in Jcl:Sprague-Dawley rat at 14 mg/kg, iv after 60 mins by HPLC analysis; format: ADME, organism-based; set-up: dose 14 mg/kg, route intravenous; in short: as §3
[34] = Adsorption in rhesus monkey blood cells at 1 mg/ml measured immediately by HPLC analysis; format: ADME, cell-based, Macaca mulatta; in short: as §1
[35] = Half life in rhesus monkey at 13.4 mg/kg, iv by HPLC analysis; format: ADME, organism-based, Macaca mulatta; set-up: dose 13.4 mg/kg, route intravenous; conditions: in vivo
In short: (§4)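 Dosed by cephalic vein injection in 30 mL 0.1 M sodium phosphate buffer with NaCl, pH 7.4. Blood (3.0 mL) was drawn at 0, 0.5, 1, 2, 4 and 24 h. Plasma was separated and stored at -80°C, then MeOH-extracted. Supernatant was spiked with phenol internal standard (final 150 µg/mL) and filtered for HPLC, quantified against a peak-area-ratio calibration curve.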

[36] = Volume of distribution in rhesus monkey at 13.4 mg/kg, iv after 24 hrs by HPLC analysis; format: ADME, organism-based, Macaca mulatta; set-up: dose 13.4 mg/kg, route intravenous; conditions: in vivo; in short: as §4
[37] = Half life in Jcl:Sprague-Dawley rat at 2.5 mg, iv by HPLC analysis; conditions: in vivo
[38] = Initial plasma concentration in rhesus monkey at 13.4 mg/kg, iv; format: ADME, organism-based, Macaca mulatta; set-up: dose 13.4 mg/kg, route intravenous; in short: as §4
[39] = Initial plasma concentration in Jcl:Sprague-Dawley rat at 14 mg/kg, iv by HPLC analysis; format: ADME, organism-based; set-up: dose 14 mg/kg, route intravenous
In short: (§5)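 Jcl:SD rats (6 weeks old) dosed iv via tail vein with 2.5 mg 2-HCl in 1.0 mL saline. Plasma sampled from 15 to 240 min and assayed by HPLC with phenol internal standard. Parameters derived from the plasma concentration–time course.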

Rattus norvegicus [40] = experiment: Volume of distribution in Jcl:Sprague-Dawley rat at 14 mg/kg, iv by HPLC analysis; format: ADME, organism-based; set-up: dose 14 mg/kg, route intravenous; conditions: in vivo; in short: as §5

SMILES: Cc1ccc(NC(=O)C(=O)NC2CC(C)(C)NC(C)(C)C2)cc1.Cl
- Activity (Plasma [1]): 102 µg/mL
- Activity (Plasma [2]): 105 µg/mL
- Activity (Plasma [3]): 120 µg/mL
- concentration at 4 h [4]: 392 ng/mL
- Activity (Rhesus monkey [5]): Toxic
- Activity (Plasma [6]): 102.9 µg/mL
- Activity (Plasma [7]): 133.7 µg/mL
- MTD (Rattus norvegicus [8]): 2.5 mg
- Activity [9]: 64.2 µg/mL
- Activity [10]: 17.9 µg/mL
- Activity (Plasma [11]): 51.2 µg/mL
- concentration at 0.5 h [12]: 2100 ng/mL
- Activity (Plasma [13]): 113.6 µg/mL
- Activity [14]: 68 µg/mL
- concentration at 0.75 h [15]: 1510 ng/mL
- concentration at 2 h [16]: 1090 ng/mL
- Activity (Rhesus monkey [17]): Toxic
- Activity [18]: 61 µg/mL
- Activity (Plasma [19]): 46 µg/mL
- Activity (Rhesus monkey [20]): Toxic
- concentration at 0.5 h [21]: 1330 ng/mL
- Activity [22]: 67.2 µg/mL
- concentration at 4 h [23]: 1120 ng/mL
- Activity (Plasma [24]): 92.4 µg/mL
- MTD (Rhesus monkey [25]): 35.3 mg
- Cp (Plasma [26]): 149 ng/mL
- concentration at 0.25 h [27]: 6010 ng/mL
- concentration at 24 h [28]: 415 ng/mL
- Activity [29]: 19.9 µg/mL
- concentration at 1 h [30]: 1260 ng/mL
- Activity (Rattus norvegicus [31]): Non-toxic
- Activity [32]: 74.8 µg/mL
- concentration at 1 h [33]: 620 ng/mL
- Activity [34]: 71.5 µg/mL

SMILES: Cc1ccc(NC(=O)C(=O)NC2CC(C)(C)NC(C)(C)C2)cc1
- half-life [35]: 98.4 min
- Vd [36]: 47.1 L
- half-life [37]: 8.46 min
- C0 [38]: 1500 ng/mL
- C0 [39]: 17300 ng/mL
- Vd (Rattus norvegicus [40]): 145 mL
